Measurements from ChEMBL document CHEMBL5376019, “Design, synthesis and evaluation of 2-phenylpyrimidine derivatives as novel antifungal agents targeting CYP51” (RSC Med Chem, 2024).
Converted amounts (≈) assume the structure as drawn.

How the values were obtained:
Assay type in all cases: functional
Candida albicans [1] = test: Antifungal activity against Candida albicans ATCC SC5314 assessed as fungal growth inhibition
Procedure, shortened: (§1)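 Broth microdilution per NCCLS M27-A3, with fluconazole as positive control. Assay medium was RPMI 1640 buffered with MOPS. Inocula were diluted to 1–5 × 10^3 CFU mL−1 and seeded in 96-well plates. Compounds were dissolved in DMSO and serially diluted in the growth medium. MIC was the read-out.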

Candida albicans [2] = test: Antifungal activity against Candida albicans CPCC400616 assessed as fungal growth inhibition; procedure, shortened: as §1
Candida tropicalis = test: Antifungal activity against Candida tropicalis CGMCC 2.3739 assessed as fungal growth inhibition; procedure, shortened: as §1
Cryptococcus neoformans = test: Antifungal activity against Cryptococcus neoformans CGMCC 2.3161 assessed as fungal growth inhibition; procedure, shortened: as §1
Candida parapsilosis = test: Antifungal activity against Candida parapsilosis GIM 2.190 assessed as fungal growth inhibition; conditions: Lodderomyces parapsilosis; procedure, shortened: as §1
Nakaseomyces glabratus = test: Antifungal activity against clinical isolate Candida glabrata assessed as fungal growth inhibition; procedure, shortened: as §1
Pichia kudriavzevii = test: Antifungal activity against Pichia kudriavzevii GIM 2.1 assessed as fungal growth inhibition; procedure, shortened: as §1

SMILES	MIC (Candida albicans [1])	MIC (Candida albicans [2])	MIC (Candida tropicalis)	MIC (Cryptococcus neoformans)	MIC (Candida parapsilosis)	MIC (Nakaseomyces glabratus)	MIC (Pichia kudriavzevii)
O=C(NC(Cn1ccnc1)C(=O)c1ccccc1)c1noc2c1CCc1ccccc1-2 (stereo not given)	8 µg/mL (≈ 19.4 µM)	8 µg/mL (≈ 19.4 µM)	4 µg/mL (≈ 9.7 µM)	–	–	–	–
O=C(NC(Cn1ccnc1)C(=O)c1ccccc1)c1cnc(-c2ccccc2F)nc1 (racemic)	> 64 µg/mL	> 64 µg/mL	> 64 µg/mL	> 64 µg/mL	> 64 µg/mL	> 64 µg/mL	> 64 µg/mL
O=C(NC(Cn1ccnc1)C(=O)c1ccccc1)c1ccc(-c2ncccn2)cc1 (racemic)	> 64 µg/mL	> 64 µg/mL	> 64 µg/mL	> 64 µg/mL	> 64 µg/mL	> 64 µg/mL	> 64 µg/mL
O=C(NC(Cn1ccnc1)C(=O)c1ccccc1)c1ccc(-c2cncnc2)cc1 (racemic)	> 64 µg/mL	> 64 µg/mL	> 64 µg/mL	> 64 µg/mL	> 64 µg/mL	> 64 µg/mL	> 64 µg/mL
O=C(NC(Cn1ccnc1)C(=O)c1ccccc1)c1csc(-c2ccccc2)n1 (racemic)	> 64 µg/mL	> 64 µg/mL	> 64 µg/mL	> 64 µg/mL	> 64 µg/mL	> 64 µg/mL	> 64 µg/mL
CC(C)(C)c1ccc(-c2ncc(C(=O)NC(Cn3ccnc3)C(=O)c3ccccc3)cn2)cc1 (racemic)	> 64 µg/mL	> 64 µg/mL	> 64 µg/mL	> 64 µg/mL	> 64 µg/mL	> 64 µg/mL	> 64 µg/mL
O=C(NC(Cn1ccnc1)C(=O)c1ccccc1)c1ccc(-c2ccccc2)cn1 (racemic)	> 64 µg/mL	> 64 µg/mL	> 64 µg/mL	> 64 µg/mL	> 64 µg/mL	> 64 µg/mL	> 64 µg/mL
CCc1ccc(-c2ncc(C(=O)NC(Cn3ccnc3)C(=O)c3ccccc3)cn2)cc1 (racemic)	> 64 µg/mL	> 64 µg/mL	> 64 µg/mL	> 64 µg/mL	> 64 µg/mL	> 64 µg/mL	> 64 µg/mL
O=C(NC(Cn1ccnc1)C(=O)c1ccccc1)c1cnc(-c2cccc(C(F)(F)F)c2)nc1 (racemic)	> 64 µg/mL	> 64 µg/mL	> 64 µg/mL	> 64 µg/mL	> 64 µg/mL	> 64 µg/mL	> 64 µg/mL
Cc1ccc(-c2ncc(C(=O)NC(Cn3ccnc3)C(=O)c3ccccc3)cn2)cc1 (racemic)	> 64 µg/mL	> 64 µg/mL	> 64 µg/mL	> 64 µg/mL	> 64 µg/mL	> 64 µg/mL	> 64 µg/mL
CC(C)c1ccc(-c2ncc(C(=O)NC(Cn3ccnc3)C(=O)c3ccccc3)cn2)cc1 (racemic)	> 64 µg/mL	> 64 µg/mL	> 64 µg/mL	> 64 µg/mL	> 64 µg/mL	> 64 µg/mL	> 64 µg/mL
COc1ccc(-c2ncc(C(=O)NC(Cn3ccnc3)C(=O)c3ccccc3)cn2)cc1 (racemic)	> 64 µg/mL	> 64 µg/mL	> 64 µg/mL	> 64 µg/mL	> 64 µg/mL	> 64 µg/mL	> 64 µg/mL
CC(C)(C)c1cccc(-c2ncc(C(=O)NC(Cn3ccnc3)C(=O)c3ccccc3)cn2)c1 (racemic)	> 64 µg/mL	> 64 µg/mL	> 64 µg/mL	> 64 µg/mL	> 64 µg/mL	> 64 µg/mL	> 64 µg/mL
O=C(NC(Cn1ccnc1)C(=O)c1ccccc1)c1cnc(-c2cccc(OC(F)(F)F)c2)nc1 (racemic)	> 64 µg/mL	> 64 µg/mL	> 64 µg/mL	> 64 µg/mL	> 64 µg/mL	> 64 µg/mL	> 64 µg/mL
O=C(NC(Cn1ccnc1)C(=O)c1ccccc1)c1cnc(-c2ccc(OC(F)(F)F)cc2)nc1 (racemic)	> 64 µg/mL	> 64 µg/mL	> 64 µg/mL	> 64 µg/mL	> 64 µg/mL	> 64 µg/mL	> 64 µg/mL
CC(C)c1cccc(-c2ncc(C(=O)NC(Cn3ccnc3)C(=O)c3ccccc3)cn2)c1 (racemic)	> 64 µg/mL	> 64 µg/mL	> 64 µg/mL	> 64 µg/mL	> 64 µg/mL	> 64 µg/mL	> 64 µg/mL
O=C(NC(Cn1ccnc1)C(=O)c1ccccc1)c1cnc(-c2cccc(Cl)c2)nc1 (racemic)	> 64 µg/mL	> 64 µg/mL	> 64 µg/mL	> 64 µg/mL	> 64 µg/mL	> 64 µg/mL	> 64 µg/mL

Other lines, results leading:

MIC (Candida albicans [1])	MIC (Candida albicans [2])	MIC (Candida tropicalis)	MIC (Cryptococcus neoformans)	MIC (Candida parapsilosis)	MIC (Nakaseomyces glabratus)	MIC (Pichia kudriavzevii)	SMILES
16 µg/mL (≈ 38.5 µM)	32 µg/mL (≈ 77 µM)	> 64 µg/mL	> 64 µg/mL	64 µg/mL (≈ 154 µM)	> 64 µg/mL	> 64 µg/mL	O=C(NC(Cn1ccnc1)C(=O)c1ccccc1)c1cnc(-c2ccc(F)cc2)nc1 (racemic)
8 µg/mL (≈ 18.5 µM)	16 µg/mL (≈ 37 µM)	4 µg/mL (≈ 9.26 µM)	> 64 µg/mL	> 64 µg/mL	> 64 µg/mL	> 64 µg/mL	O=C(NC(Cn1ccnc1)C(=O)c1ccccc1)c1cnc(-c2ccc(Cl)cc2)nc1 (racemic)
8 µg/mL (≈ 18.5 µM)	16 µg/mL (≈ 37 µM)	4 µg/mL (≈ 9.26 µM)	> 64 µg/mL	32 µg/mL (≈ 74.1 µM)	> 64 µg/mL	16 µg/mL (≈ 37 µM)	O=C(NC(Cn1ccnc1)C(=O)c1ccccc1)c1cnc(-c2ccccc2Cl)nc1 (racemic)
8 µg/mL (≈ 20.2 µM)	16 µg/mL (≈ 40.4 µM)	8 µg/mL (≈ 20.2 µM)	> 64 µg/mL	> 64 µg/mL	> 64 µg/mL	16 µg/mL (≈ 40.4 µM)	O=C(NC(Cn1ccnc1)C(=O)c1ccccc1)c1ccc(-c2ccncc2)cc1 (racemic)
4 µg/mL (≈ 9.47 µM)	> 64 µg/mL	> 64 µg/mL	> 64 µg/mL	> 64 µg/mL	> 64 µg/mL	> 64 µg/mL	N#Cc1ccc(-c2ncc(C(=O)NC(Cn3ccnc3)C(=O)c3ccccc3)cn2)cc1 (racemic)
4 µg/mL (≈ 10.1 µM)	16 µg/mL (≈ 40.3 µM)	8 µg/mL (≈ 20.1 µM)	> 64 µg/mL	> 64 µg/mL	32 µg/mL (≈ 80.5 µM)	16 µg/mL (≈ 40.3 µM)	O=C(NC(Cn1ccnc1)C(=O)c1ccccc1)c1cnc(-c2ccccc2)nc1 (racemic)
32 µg/mL (≈ 82.8 µM)	64 µg/mL (≈ 166 µM)	> 64 µg/mL	> 64 µg/mL	> 64 µg/mL	> 64 µg/mL	> 64 µg/mL	O=C(NC(Cn1ccnc1)C(=O)c1ccccc1)c1cc(-c2ccccc2)on1 (racemic)
16 µg/mL (≈ 41.5 µM)	> 64 µg/mL	> 64 µg/mL	> 64 µg/mL	> 64 µg/mL	> 64 µg/mL	> 64 µg/mL	O=C(NC(Cn1ccnc1)C(=O)c1ccccc1)c1ccc(-c2ccoc2)cc1 (racemic)
2 µg/mL (≈ 4.81 µM)	8 µg/mL (≈ 19.3 µM)	4 µg/mL (≈ 9.63 µM)	32 µg/mL (≈ 77 µM)	16 µg/mL (≈ 38.5 µM)	32 µg/mL (≈ 77 µM)	32 µg/mL (≈ 77 µM)	O=C(NC(Cn1ccnc1)C(=O)c1ccccc1)c1cnc(-c2cccc(F)c2)nc1 (racemic)
8 µg/mL (≈ 20.2 µM)	32 µg/mL (≈ 80.7 µM)	> 64 µg/mL	> 64 µg/mL	> 64 µg/mL	> 64 µg/mL	> 64 µg/mL	O=C(NC(Cn1ccnc1)C(=O)c1ccccc1)c1ccc(-c2cccnc2)cc1 (racemic)
